Data published in ChEMBL document CHEMBL4270598, “Synthesis and discovery of a drug candidate for treatment of idiopathic pulmonary fibrosis through inhibition of TGF-β1 pathway” (Eur J Med Chem, 2018).
Calls of active or inactive are those of the source. No cut-off for these calls is given here.

Assays:
[1] = biological target: T1, Transforming growth factor beta-1 proprotein/Mothers against decapentaplegic homolog 3 (Homo sapiens) (UniProt P84022+P01137); test: Inhibition of TGF-beta1/smad3 signaling pathway in human HFL cells assessed as decrease in Col1 protein expression level at 10 uM after 24 hrs by Western blot analysis; type: cell-based
Method in brief: (§1)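 HFL1 human lung fibroblasts given TGF-β1 (5 ng/mL) with or without compound at 10 µM: 24 h for α-SMA (cell lysate) and collagen I (medium), 30 min for p-Smad3. RIPA lysis with phosphatase inhibitor, then Western blot. Band density normalized to β-actin. n=3.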

[2] = biological target: T1, Transforming growth factor beta-1 proprotein/Mothers against decapentaplegic homolog 3 (Homo sapiens); test: Inhibition of TGF-beta1/smad3 signaling pathway in human HFL cells assessed as decrease in smad3 phosphorylation at 10 uM after 30 mins by Western blot analysis; type: cell-based; method in brief: as §1
[3] = biological target: T2, Transforming growth factor beta-1 proprotein/Mothers against decapentaplegic homolog 3 (Mus musculus) (UniProt P04202+Q8BUN5); test: Inhibition of TGF-beta1/smad3 signaling pathway in mouse NIH/3T3 cells assessed as decrease in ECM production at 10 uM after 24 hrs; type: cell-based
Mus musculus [4] = test: In vivo inhibition of TGF-beta1/smad3 signaling pathway in bleomycin-induced pulmonary fibrosis in C57BL/6 mouse model assessed as decrease in smad3 phosphorylation in lung tissue at 100 mg/kg, po qd administered from day 7 to 14 by Western blot analysis; type: functional, organism-based
[5] = biological target: T1, Transforming growth factor beta-1 proprotein/Mothers against decapentaplegic homolog 3 (Homo sapiens); test: Inhibition of TGF-beta1/smad3 signaling pathway in human HFL cell extract assessed as decrease in alpha-SMA protein expression at 10 uM after 24 hrs by Western blot analysis; method in brief: as §1
[6] = Stability in rat plasma assessed as parent compound remaining after 3 hrs by LC-MS/MS analysis; type: ADME, cell-free; settings: read-out: Stability
Method in brief: (§2)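 Compound solution (1 mM stock) added 1:100 into blank plasma and incubated at 37 °C for up to 12 h. Aliquots quenched in acetonitrile/MeOH with buspirone internal standard and centrifuged. Parent compound and released products quantified by LC/MS-MS.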

[7] = Half life in Sprague-Dawley rat at 30 mg/kg, iv by LC-MS/MS analysis; type: ADME, organism-based; settings: in vivo
Method in brief: (§3)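 Male Sprague-Dawley rats (220-350 g) given a single dose, IV 30 mg/kg or PO 150 mg/kg. Heparinized blood sampled at 2 min-8 h (IV) or 5 min-12 h (PO). Plasma protein-precipitated with acetonitrile/MeOH containing buspirone internal standard. Drug quantified by LC/MS-MS, parameters from non-compartmental analysis. n = 5 per curve.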

[8] = Half life in Sprague-Dawley rat at 150 mg/kg, po by LC-MS/MS analysis; type: ADME, organism-based; settings: in vivo; method in brief: as §3
[9] = Oral bioavailability in Sprague-Dawley rat at 150 mg/kg by LC-MS/MS analysis; type: ADME, organism-based; settings: in vivo; method in brief: as §3
Mus musculus [10] = test: In vivo inhibition of TGF-beta1/smad3 signaling pathway in bleomycin-induced pulmonary fibrosis in C57BL/6 mouse model assessed as decrease in Col1 protein expression level in lung tissue at 100 mg/kg, po qd administered from day 7 to 14 by Western blot analysis; type: functional, organism-based
Rattus norvegicus [11] = test: AUC (0 to infinity) in Sprague-Dawley rat at 150 mg/kg, po by LC-MS/MS analysis; type: ADME, organism-based; parameters: dose 150 mg/kg, time infinity, route oral; settings: in vivo; method in brief: as §3
Mus musculus [12] = test: In vivo inhibition of TGF-beta1/smad3 signaling pathway in bleomycin-induced pulmonary fibrosis in C57BL/6 mouse model assessed as decrease in alpha-SMA level in lung tissue at 100 mg/kg, po qd administered from day 7 to 14 by immunohistochemical analysis; type: functional, organism-based
Method in brief: (§4)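 Lungs from bleomycin-challenged C57BL/6 mice (2 U/kg intratracheal; 100 mg/kg daily, days 7-14) were paraffin-embedded and dewaxed. Citrate (0.01 M) microwave antigen retrieval, then 5% serum block. Primary antibodies overnight at 4 °C: α-SMA 1:200, collagen I 1:100, p-Smad3 1:50. Secondary antibody 1 h at room temperature, then hematoxylin counterstain and microscopy.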

[13] = biological target: T2, Transforming growth factor beta-1 proprotein/Mothers against decapentaplegic homolog 3 (Mus musculus); test: Inhibition of TGF-beta1/smad3 signaling pathway in mouse NIH/3T3 cell extract assessed as decrease in alpha-SMA protein expression at 10 uM after 24 hrs by Western blot analysis
Mus musculus [14] = test: Toxicity in C57/BL6 mouse assessed as mouse survival at 2 g/kg administered orally via gavage daily as single dose for 7 days; type: organism-based; settings: in vivo, po, 2000 mg/kg, 168 h
Method in brief: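 C57BL/6 mice, 20-22 g, dosed by oral gavage once daily at 2 g/kg for 7 days, n = 10; survival recorded.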

[15] = Drug metabolism in rat plasma assessed as (3aR,4aR,5R,6R,8aR,9aR)-6-Hydroxy-8a-methyl-3-methylenedecahydro-2H-spiro[naphtho[2,3-b]furan-5,2'-oxiran]-2-one formation after 12 hrs by LC-MS/MS analysis; type: ADME, cell-free; method in brief: as §2
Rattus norvegicus [16] = test: AUC (0 to t) in Sprague-Dawley rat at 30 mg/kg, iv by LC-MS/MS analysis; type: ADME, organism-based; settings: in vivo; method in brief: as §3
[17] = Cmax in Sprague-Dawley rat at 30 mg/kg, iv by LC-MS/MS analysis; type: ADME, organism-based; parameters: dose 30 mg/kg, route intravenous; settings: in vivo; method in brief: as §3
Mus musculus [18] = test: In vivo inhibition of TGF-beta1/smad3 signaling pathway in bleomycin-induced pulmonary fibrosis in C57BL/6 mouse model assessed as decrease in Col1 level in lung tissue at 100 mg/kg, po qd administered from day 7 to 14 by immunohistochemical analysis; type: functional, organism-based; method in brief: as §4
Mus musculus [19] = test: Antifibrotic activity in bleomycin-induced pulmonary fibrosis in C57BL/6 mouse model assessed as decrease in ECM production at 100 mg/kg, po qd administered from day 7 to 14 by hematoxylin-eosin staining based fluorescence microscopy; type: functional, organism-based
Method in brief: (§5)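 Male C57BL/6 mice (7-8 weeks, n=5/group) given intratracheal bleomycin 2 U/kg under chloral hydrate anaesthesia. Dosing at 100 mg/kg daily from day 7 to day 14, sacrifice at day 14. Left lungs formalin-fixed, paraffin-embedded, 5 µm sections HE-stained. Fibrosis ratio taken as fibrotic-region pixels over total lung pixels.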

[20] = biological target: T2, Transforming growth factor beta-1 proprotein/Mothers against decapentaplegic homolog 3 (Mus musculus); test: Inhibition of TGF-beta1/smad3 signaling pathway in mouse NIH/3T3 cell extract assessed as decrease in Smad3 phosphorylation at 10 uM after 30 mins by Western blot analysis; type: protein assay
Mus musculus [21] = test: Antifibrotic activity in bleomycin-induced pulmonary fibrosis in C57BL/6 mouse model assessed as decrease in collagen content in lung at 100 mg/kg, po qd administered from day 7 to 14 by spectrophotometric method; type: functional, organism-based
Method in brief: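 Bleomycin model as above: 2 U/kg intratracheal in male C57BL/6 mice, 100 mg/kg daily from day 7 to day 14. Right lungs collected at day 14, dried and acid-hydrolysed, filtered, and pH adjusted to 6.5-8.0. Hydroxyproline then measured by chloramine-T spectrophotometry.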

[22] = Tmax in Sprague-Dawley rat at 30 mg/kg, iv by LC-MS/MS analysis; type: ADME, organism-based; settings: in vivo; method in brief: as §3
Rattus norvegicus [23] = test: AUC (0 to infinity) in Sprague-Dawley rat at 30 mg/kg, iv by LC-MS/MS analysis; type: ADME, organism-based; parameters: dose 30 mg/kg, time infinity, route intravenous; settings: in vivo; method in brief: as §3
[24] = Cmax in Sprague-Dawley rat at 150 mg/kg, po by LC-MS/MS analysis; type: ADME, organism-based; parameters: dose 150 mg/kg, route oral; settings: in vivo; method in brief: as §3
Mus musculus [25] = test: Antifibrotic activity in bleomycin-induced pulmonary fibrosis in C57BL/6 mouse model assessed as fibrotic area in lungs at 100 mg/kg, po qd administered from day 7 to 14 by hematoxylin-eosin staining based fluorescence microscopy; type: functional; method in brief: as §5
Rattus norvegicus [26] = test: AUC (0 to t) in Sprague-Dawley rat at 150 mg/kg, po by LC-MS/MS analysis; type: ADME, organism-based; settings: in vivo; method in brief: as §3
Mus musculus [27] = test: In vivo inhibition of TGF-beta1/smad3 signaling pathway in bleomycin-induced pulmonary fibrosis in C57BL/6 mouse model assessed as decrease in smad3 phosphorylation level in lung tissue at 100 mg/kg, po qd administered from day 7 to 14 by immunohistochemical analysis; type: functional, organism-based; method in brief: as §4
[28] = biological target: T2, Transforming growth factor beta-1 proprotein/Mothers against decapentaplegic homolog 3 (Mus musculus); test: Inhibition of TGF-beta1/smad3 signaling pathway in mouse NIH/3T3 cells after 18 hrs by CAGA-luciferase reporter gene assay; type: cell-based
[29] = Tmax in Sprague-Dawley rat at 150 mg/kg, po by LC-MS/MS analysis; type: ADME, organism-based; settings: in vivo; method in brief: as §3
Mus musculus [30] = test: Toxicity in C57/BL6 mouse assessed as mouse survival at 1 to 5 g/kg administered orally via gavage as single dose; type: organism-based; settings: in vivo, po
Method in brief: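 Male-unspecified C57BL/6 mice, 20-22 g; single oral gavage dose at 1, 2, 3, 4 and 5 g/kg, n = 10; survival recorded.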

Mus musculus [31] = test: Toxicity in C57/BL6 mouse assessed as appearance of systemic symptoms at 2 g/kg administered orally via gavage daily as single dose for 30 days; type: organism-based; settings: in vivo, po, 2000 mg/kg, 720 h
Method in brief: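 C57BL/6 mice given compound by oral gavage at 2 g/kg once daily for 30 days (n=10) and observed for systemic symptoms and deaths.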

[32] = Drug metabolism in rat plasma assessed as (1aR,2S,5aR,6aR,9aR,9bS)-2,5a-Dimethyl-9-methyleneoctahydro-2H-oxireno[2',3':4,4a]naphtho[2,3-b]furan-8(9H)-one formation after 12 hrs by LC-MS/MS analysis; type: ADME, cell-free; method in brief: as §2

T1 sequence (P01137 whole entry, looked up): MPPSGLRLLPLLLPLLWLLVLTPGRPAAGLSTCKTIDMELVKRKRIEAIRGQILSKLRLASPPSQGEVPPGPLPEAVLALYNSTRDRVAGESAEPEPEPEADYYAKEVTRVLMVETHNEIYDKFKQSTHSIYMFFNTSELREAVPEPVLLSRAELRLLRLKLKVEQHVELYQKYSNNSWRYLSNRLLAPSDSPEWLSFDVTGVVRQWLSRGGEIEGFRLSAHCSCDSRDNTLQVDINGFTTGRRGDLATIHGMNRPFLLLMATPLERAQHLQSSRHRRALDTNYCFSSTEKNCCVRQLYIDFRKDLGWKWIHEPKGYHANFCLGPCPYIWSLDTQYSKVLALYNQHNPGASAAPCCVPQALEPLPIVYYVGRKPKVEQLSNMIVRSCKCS
T1 sequence (P84022 whole entry, looked up): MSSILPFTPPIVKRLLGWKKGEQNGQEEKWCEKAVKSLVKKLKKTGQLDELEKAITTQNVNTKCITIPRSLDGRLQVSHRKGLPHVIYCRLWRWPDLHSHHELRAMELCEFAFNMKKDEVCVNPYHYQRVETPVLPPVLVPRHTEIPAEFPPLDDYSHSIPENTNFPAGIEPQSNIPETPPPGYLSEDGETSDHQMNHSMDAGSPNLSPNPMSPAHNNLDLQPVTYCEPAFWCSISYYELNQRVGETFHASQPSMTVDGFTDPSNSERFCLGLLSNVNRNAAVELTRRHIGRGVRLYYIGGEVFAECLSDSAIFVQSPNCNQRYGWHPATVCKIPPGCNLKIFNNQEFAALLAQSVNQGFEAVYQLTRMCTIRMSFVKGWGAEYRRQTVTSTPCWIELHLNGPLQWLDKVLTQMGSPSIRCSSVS
T2 sequence (P04202 279-390 limits assumed): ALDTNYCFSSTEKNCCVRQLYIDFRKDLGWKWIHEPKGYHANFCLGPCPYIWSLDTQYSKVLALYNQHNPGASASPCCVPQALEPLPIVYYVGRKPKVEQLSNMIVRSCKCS
T2 sequence (Q8BUN5 2-425 partner limits assumed): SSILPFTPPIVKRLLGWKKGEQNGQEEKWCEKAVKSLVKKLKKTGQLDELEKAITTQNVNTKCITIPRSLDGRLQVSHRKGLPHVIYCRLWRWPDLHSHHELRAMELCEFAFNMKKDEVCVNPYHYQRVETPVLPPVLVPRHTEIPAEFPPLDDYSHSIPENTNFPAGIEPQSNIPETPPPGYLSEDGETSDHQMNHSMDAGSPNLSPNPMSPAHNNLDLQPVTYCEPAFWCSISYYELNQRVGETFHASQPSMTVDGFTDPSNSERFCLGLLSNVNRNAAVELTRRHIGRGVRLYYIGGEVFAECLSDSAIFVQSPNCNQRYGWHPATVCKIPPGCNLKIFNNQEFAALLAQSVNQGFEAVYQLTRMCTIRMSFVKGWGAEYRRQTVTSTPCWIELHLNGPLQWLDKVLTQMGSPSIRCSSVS

Compound | inhibition [1] | inhibition [2] | inhibition [3] | inhibition (Mus musculus [4]) | inhibition [5] | remaining at 3 h [6] [%] | half-life [7] [min] | half-life [8] [min] | bioavailability [9] [%] | inhibition (Mus musculus [10]) | AUC (Rattus norvegicus [11]) [ng·h/mL] | inhibition (Mus musculus [12]) | inhibition [13] | Activity (Mus musculus [14]) | AUCt (Rattus norvegicus [16]) [ng·h/mL] | Cmax [17] [ng/mL] | inhibition (Mus musculus [18]) | Activity (Mus musculus [19]) | inhibition [20] | Activity (Mus musculus [21]) | further results
CN(C)C[C@@H]1C(=O)O[C@@H]2C[C@@]3(C)CC[C@@H](O)[C@]4(CO4)[C@@H]3C[C@H]12.O=C(O)/C=C/C(=O)O | Active | Active | Active | Active | Active | > 50 | 81 | 121 | 78 | Active | 174000 | Active | Active | Non-Toxic | 43800 | 22700 | Active | Active | Active | Active | Drug metabolism [15]: Metabolite_Detected; Tmax [22]: 17 min; AUC (Rattus norvegicus [23]): 44900 ng·h/mL; Cmax [24]: 62300 ng/mL; Activity (Mus musculus [25]): 60.5%; AUCt (Rattus norvegicus [26]): 171000 ng·h/mL; inhibition (Mus musculus [27]): Active; inhibition [28]: Dose-dependent effect; Tmax [29]: 42 min; Activity (Mus musculus [30]): Non-Toxic
C[C@H]1CCC[C@]2(C)C[C@H]3OC(=O)[C@@H](CN(C)C)[C@H]3[C@@H]3O[C@@]132.O=C(O)/C=C/C(=O)O | Active | Active | Active | Active | Active | > 50 | 73 | 85 | 75 | Active | 37800 | Active | Active | Non-Toxic | 10000 | 17500 | Active | Active | Active | Active | Activity (Mus musculus [31]): Non-Toxic; Drug metabolism [32]: Metabolite_Detected; Tmax [22]: 2 min; AUC (Rattus norvegicus [23]): 10000 ng·h/mL; Cmax [24]: 18500 ng/mL; Activity (Mus musculus [25]): 71.8%; AUCt (Rattus norvegicus [26]): 37600 ng·h/mL; inhibition (Mus musculus [27]): Active; inhibition [28]: Dose-dependent effect; Tmax [29]: 30 min; Activity (Mus musculus [30]): Non-Toxic
